Reference: ChEMBL document CHEMBL5678805, “Intermittent administration of MEK inhibitor GDC-0973 plus PI3K inhibitor GDC-0941 triggers robust apoptosis and tumor growth inhibition” (Cancer Res, 2012)
Calls of active or inactive are those of the source. The rule behind the calls is not given here.

How the values were obtained:
[1] = target: Insulin-like growth factor 1 receptor (Homo sapiens, UniProt P08069); assay: Inhibition of IGF1R (unknown origin)
[2] = target: G protein-coupled receptor kinase 5 (Homo sapiens, UniProt P34947); assay: Inhibition of GRK5 (unknown origin)
[3] = target: Serine/threonine-protein kinase PAK 4 (Homo sapiens, UniProt O96013); assay: Inhibition of PAK4 (unknown origin)
[4] = tested on: 888-mel; assay: Inhibition of AKT phosphorylation in human 888-mel cells preincubated with compound for 24 hrs followed by compound washout and measured after 2 hrs in presence of 4-(2-(1H-indazol-4-yl)-6-((4-(methylsulfonyl)piperazin-1-yl)methyl)thieno[3,2-d]pyrimidin-4-yl)morpholine by immunoblotting analysis; assay type: cell-based
How it was run: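 The medium was then exchanged to remove compound. Lysates were prepared 2 and 24 h after washout and immunoblotted for cleaved PARP, p-AKT and p-ERK using HRP secondary antibody and ECL.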

[5] = tested on: A2058; assay: Antitumor activity against human A2058 cells xenografted in mouse assessed as tumor growth inhibition at 15 mg/kg, po administered every third day for 21 days; assay type: functional; conditions: A2058, 504 h, time 21 day, read-out: TGI
How it was run: (§1)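 Human tumor xenografts in mice. Drugs given orally, as single agents or combined with the PI3K inhibitor. Schedules were daily (QD) or every third day (Q3D) over 21 days. Tumor volume was measured by caliper as (L×W×W)/2. %TGI = 100×[1 − AUC(treatment/d)/AUC(vehicle/d)] from fitted growth curves, with group means. Tumor lysates were immunoblotted for pS6.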

[6] = tested on: A2058; assay: Antitumor activity against human A2058 cells harboring BRAF V600E/PTEN L112Q/V175/TP53 V274F mutant xenografted in mouse assessed as tumor growth inhibition at 10 mg/kg, po; assay type: functional; conditions: read-out: TGI
How it was run: (§2)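 Mice carrying human tumor xenografts dosed orally once daily for 21 consecutive days. Tumor volume measured by calipers as (L×W×W)/2. %TGI = 100×[1 − AUC(treatment/day)/AUC(vehicle/day)], using the area under the fitted growth curve relative to vehicle.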

[7] = tested on: A2058; assay: Antitumor activity against human A2058 cells harboring BRAF V600E/PTEN deletion mutant xenografted in mouse assessed as suppression of AKT phosphorylation at 15 mg/kg, po administered every third day for 21 days and measured after 72 hrs post dose in presence of 4-(2-(1H-indazol-4-yl)-6-((4-(methylsulfonyl)piperazin-1-yl)methyl)thieno[3,2-d]pyrimidin-4-yl)morpholine by Western blot analysis; assay type: functional, organism-based; conditions: time 576.0 hrs
[8] = target: Serine/threonine-protein kinase pim-1 (Homo sapiens, UniProt P11309); assay: Inhibition of PIM1 (unknown origin)
Serine/threonine-protein kinase pim-1, sequence (P11309 whole entry): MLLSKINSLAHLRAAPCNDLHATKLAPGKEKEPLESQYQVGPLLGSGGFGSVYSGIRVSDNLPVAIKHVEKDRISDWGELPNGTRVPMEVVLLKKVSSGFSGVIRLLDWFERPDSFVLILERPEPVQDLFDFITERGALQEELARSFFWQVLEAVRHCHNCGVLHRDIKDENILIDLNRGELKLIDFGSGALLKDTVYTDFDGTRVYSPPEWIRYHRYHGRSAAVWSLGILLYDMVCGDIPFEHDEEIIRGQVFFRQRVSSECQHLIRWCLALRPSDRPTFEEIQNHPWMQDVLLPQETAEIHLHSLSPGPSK

[9] = tested on: NCI-H520; assay: Antitumor activity against human NCI-H520 cells harboring TP53 W146 and CDKN2A G G45 mutant xenografted in mouse assessed as tumor growth inhibition at 5 mg/kg, po; assay type: functional; conditions: read-out: TGI
How it was run: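 Human tumor xenografts in mice were dosed orally at the indicated mg/kg. Tumor volume was measured with calipers as (L×W×W)/2. %TGI = 100 × [1 − (AUC treatment/d)/(AUC vehicle/d)], using the area under the fitted tumor-growth curve per day for each dose group relative to vehicle.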

[10] = target: Hepatocyte growth factor receptor (Homo sapiens, UniProt P08581); assay: Inhibition of Met (unknown origin)
Hepatocyte growth factor receptor, sequence (P08581 whole entry): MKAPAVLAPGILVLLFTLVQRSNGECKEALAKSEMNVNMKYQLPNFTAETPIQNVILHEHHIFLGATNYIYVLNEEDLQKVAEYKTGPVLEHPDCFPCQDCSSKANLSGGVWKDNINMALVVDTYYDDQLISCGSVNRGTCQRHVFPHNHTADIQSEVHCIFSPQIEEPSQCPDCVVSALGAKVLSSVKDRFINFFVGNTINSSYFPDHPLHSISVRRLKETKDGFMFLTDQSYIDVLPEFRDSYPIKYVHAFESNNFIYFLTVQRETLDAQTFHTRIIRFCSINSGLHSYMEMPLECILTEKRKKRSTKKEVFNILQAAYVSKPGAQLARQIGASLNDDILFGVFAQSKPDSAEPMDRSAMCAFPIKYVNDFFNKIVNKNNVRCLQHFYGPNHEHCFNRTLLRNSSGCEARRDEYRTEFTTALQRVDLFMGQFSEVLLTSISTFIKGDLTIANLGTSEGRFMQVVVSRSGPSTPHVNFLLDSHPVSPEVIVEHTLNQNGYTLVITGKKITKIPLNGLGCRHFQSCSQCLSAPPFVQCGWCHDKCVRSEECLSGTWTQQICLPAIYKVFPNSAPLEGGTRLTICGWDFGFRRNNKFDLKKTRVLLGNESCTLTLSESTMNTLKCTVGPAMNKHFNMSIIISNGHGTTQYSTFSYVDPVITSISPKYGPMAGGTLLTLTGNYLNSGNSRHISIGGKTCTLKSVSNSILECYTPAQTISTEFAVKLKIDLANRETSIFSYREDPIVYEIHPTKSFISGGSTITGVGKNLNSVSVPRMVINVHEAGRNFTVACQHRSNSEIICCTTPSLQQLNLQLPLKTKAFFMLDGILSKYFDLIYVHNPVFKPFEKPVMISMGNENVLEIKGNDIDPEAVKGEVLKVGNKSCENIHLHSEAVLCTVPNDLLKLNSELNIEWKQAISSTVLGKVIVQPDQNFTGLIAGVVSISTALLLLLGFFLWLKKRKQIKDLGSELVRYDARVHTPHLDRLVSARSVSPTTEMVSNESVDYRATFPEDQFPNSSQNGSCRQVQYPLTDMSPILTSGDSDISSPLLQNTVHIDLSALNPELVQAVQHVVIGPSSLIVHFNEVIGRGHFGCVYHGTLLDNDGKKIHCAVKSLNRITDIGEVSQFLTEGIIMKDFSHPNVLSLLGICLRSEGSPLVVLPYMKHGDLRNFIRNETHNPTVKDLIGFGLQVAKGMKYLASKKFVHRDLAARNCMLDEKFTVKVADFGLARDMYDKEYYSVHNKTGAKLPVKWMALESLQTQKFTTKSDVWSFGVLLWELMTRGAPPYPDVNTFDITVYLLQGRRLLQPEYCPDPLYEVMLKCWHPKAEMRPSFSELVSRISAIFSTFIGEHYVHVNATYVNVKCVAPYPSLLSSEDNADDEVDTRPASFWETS

[11] = target: Rho-associated protein kinase 1 (Homo sapiens, UniProt Q13464); assay: Inhibition of ROCK1 (unknown origin)
[12] = target: Serine/threonine-protein kinase PLK3 (Homo sapiens, UniProt Q9H4B4); assay: Inhibition of Plk3 (unknown origin)
[13] = tested on: DLD-1; assay: Antitumor activity against human DLD-1 cells harboring KRAS G13D/IDH1 G97D/SMO T640A/APC I1417 mutant xenografted in mouse assessed as tumor growth inhibition at 10 mg/kg, po; assay type: functional; conditions: read-out: TGI
How it was run: (§3)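 Single-agent dose ranging in human tumor xenograft mice at 2.5, 5 or 10 mg/kg oral. Tumor volume was measured by caliper as (L×W×W)/2. %TGI = 100×[1 − AUC(treatment/d)/AUC(vehicle/d)] from the fitted growth curve per dose group, relative to vehicle.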

[14] = target: Ephrin type-A receptor 2 (Homo sapiens, UniProt P29317); assay: Inhibition of EphA2 (unknown origin)
[15] = tested on: LoVo; assay: Antitumor activity against human LoVo cells harboring KRAS G13D/CDKN2A P48L/FBXW7 R505C/MSH2/SMO G16_L17insLL/A324T/NF1 R1276Q/Y1607fs17/APC1114 mutant xenografted in mouse assessed as tumor growth inhibition at 5 mg/kg, po; assay type: functional; conditions: read-out: TGI; how it was run: as §3
[16] = tested on: LoVo; assay: Antitumor activity against human LoVo cells harboring KRAS G13D/CDKN2A P48L/FBXW7 R505C/MSH2/SMO G16_L17insLL/A324T/NF1 R1276Q/Y1607fs17/APC1114 mutant xenografted in mouse assessed as tumor growth inhibition at 10 mg/kg, po; assay type: functional; conditions: read-out: TGI; how it was run: as §3
[17] = tested on: 537-mel; assay: Antitumor activity against human 537-mel cells harboring PTEN null mutation xenografted in mouse assessed as tumor growth inhibition at 5 mg/kg, po; assay type: functional; conditions: read-out: TGI; how it was run: as §2
[18] = target: Mitogen-activated protein kinase 14 (Homo sapiens, UniProt Q16539); assay: Inhibition of p38alpha (unknown origin)
[19] = tested on: DLD-1; assay: Antitumor activity against human DLD-1 cells xenografted in mouse assessed as tumor growth inhibition at 3 mg/kg, po administered once a day for 21 days; assay type: functional; conditions: DLD-1, 504 h, time 21 day, read-out: TGI; how it was run: as §1
[20] = tested on: A2058; assay: Antitumor activity against human A2058 cells harboring BRAF V600E/PTEN deletion mutant xenografted in mouse assessed as increase in BimL level at 15 mg/kg, po administered every third day for 21 days and measured after 8 hrs post dose by Western blot analysis; assay type: functional, organism-based; conditions: time 512.0 hrs
[21] = target: Misshapen-like kinase 1 (Homo sapiens, UniProt Q8N4C8); assay: Inhibition of MINK (unknown origin)
[22] = tested on: A2058; assay: Antitumor activity against human A2058 cells harboring BRAF V600E/PTEN deletion mutant xenografted in mouse assessed as suppression of ERK phosphorylation at 15 mg/kg, po administered every third day for 21 days and measured after 72 hrs post dose by Western blot analysis; assay type: functional, organism-based; conditions: time 576.0 hrs
[23] = target: Platelet-derived growth factor receptor beta (Homo sapiens, UniProt P09619); assay: Inhibition of PDGFR beta (unknown origin)
[24] = target: Mitogen-activated protein kinase 1 (Homo sapiens, UniProt P28482); assay: Inhibition of ERK2 (unknown origin)
Mitogen-activated protein kinase 1, sequence (P28482 whole entry): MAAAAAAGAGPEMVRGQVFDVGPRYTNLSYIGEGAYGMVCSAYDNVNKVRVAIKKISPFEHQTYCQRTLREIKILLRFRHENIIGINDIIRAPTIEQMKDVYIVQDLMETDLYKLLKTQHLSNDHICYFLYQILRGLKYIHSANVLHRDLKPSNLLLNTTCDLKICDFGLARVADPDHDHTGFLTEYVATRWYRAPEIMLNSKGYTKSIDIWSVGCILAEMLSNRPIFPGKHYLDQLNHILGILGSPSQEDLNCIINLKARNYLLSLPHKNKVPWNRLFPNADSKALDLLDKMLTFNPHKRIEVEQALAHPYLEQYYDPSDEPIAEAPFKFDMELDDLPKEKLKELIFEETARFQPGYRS

[25] = tested on: 888-mel; assay: Inhibition of S6 phosphorylation in human 888-mel cells incubated for 24 hrs in presence of 4-(2-(1H-indazol-4-yl)-6-((4-(methylsulfonyl)piperazin-1-yl)methyl)thieno[3,2-d]pyrimidin-4-yl)morpholine by immunoblotting analysis; assay type: cell-based
[26] = target: Serine/threonine-protein kinase PAK 6 (Homo sapiens, UniProt Q9NQU5); assay: Inhibition of PAK6 (unknown origin)
Serine/threonine-protein kinase PAK 6, sequence (Q9NQU5 whole entry): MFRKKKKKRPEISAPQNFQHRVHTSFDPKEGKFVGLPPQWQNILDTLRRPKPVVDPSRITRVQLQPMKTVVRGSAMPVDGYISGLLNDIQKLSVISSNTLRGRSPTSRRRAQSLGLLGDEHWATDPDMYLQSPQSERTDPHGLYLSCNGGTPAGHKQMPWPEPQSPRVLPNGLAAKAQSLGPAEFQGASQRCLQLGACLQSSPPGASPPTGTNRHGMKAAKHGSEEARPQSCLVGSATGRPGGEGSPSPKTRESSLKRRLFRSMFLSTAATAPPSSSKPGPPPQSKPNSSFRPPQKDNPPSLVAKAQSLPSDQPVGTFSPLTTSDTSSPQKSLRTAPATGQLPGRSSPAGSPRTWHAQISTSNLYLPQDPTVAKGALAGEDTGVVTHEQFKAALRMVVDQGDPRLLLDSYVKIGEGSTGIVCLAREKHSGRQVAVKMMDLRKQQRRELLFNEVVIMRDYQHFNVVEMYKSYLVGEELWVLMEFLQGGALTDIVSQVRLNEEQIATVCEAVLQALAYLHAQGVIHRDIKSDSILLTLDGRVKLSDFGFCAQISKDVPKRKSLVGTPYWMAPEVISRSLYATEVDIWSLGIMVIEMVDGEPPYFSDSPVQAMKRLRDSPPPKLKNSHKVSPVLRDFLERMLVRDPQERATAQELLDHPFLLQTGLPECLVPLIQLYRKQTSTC

[27] = target: Ribosomal protein S6 kinase alpha-5 (Homo sapiens, UniProt O75582); assay: Inhibition of MSK1 (unknown origin)
Ribosomal protein S6 kinase alpha-5, sequence (O75582 whole entry): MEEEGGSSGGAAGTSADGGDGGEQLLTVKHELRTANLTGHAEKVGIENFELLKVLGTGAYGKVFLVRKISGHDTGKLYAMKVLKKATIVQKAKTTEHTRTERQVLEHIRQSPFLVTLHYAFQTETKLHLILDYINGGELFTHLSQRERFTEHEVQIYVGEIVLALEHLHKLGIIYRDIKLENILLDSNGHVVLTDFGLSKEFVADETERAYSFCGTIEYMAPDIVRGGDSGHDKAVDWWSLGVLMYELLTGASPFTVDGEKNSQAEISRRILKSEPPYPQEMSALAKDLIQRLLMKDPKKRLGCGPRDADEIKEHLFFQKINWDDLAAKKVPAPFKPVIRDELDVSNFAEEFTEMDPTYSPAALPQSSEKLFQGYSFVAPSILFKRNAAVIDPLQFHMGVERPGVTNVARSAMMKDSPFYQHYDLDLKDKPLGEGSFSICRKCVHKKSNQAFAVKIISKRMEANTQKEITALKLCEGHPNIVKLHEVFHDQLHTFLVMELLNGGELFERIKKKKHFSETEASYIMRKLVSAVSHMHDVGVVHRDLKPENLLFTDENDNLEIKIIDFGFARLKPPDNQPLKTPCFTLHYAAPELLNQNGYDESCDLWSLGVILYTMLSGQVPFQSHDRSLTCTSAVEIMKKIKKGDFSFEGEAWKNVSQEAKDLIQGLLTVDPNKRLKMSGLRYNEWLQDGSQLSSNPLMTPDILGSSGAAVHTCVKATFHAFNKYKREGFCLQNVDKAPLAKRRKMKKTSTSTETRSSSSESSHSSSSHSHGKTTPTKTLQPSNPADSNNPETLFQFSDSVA

[28] = target: Fibroblast growth factor receptor 3 (Homo sapiens, UniProt P22607); assay: Inhibition of FGFR3 (unknown origin)

Insulin-like growth factor 1 receptor, sequence (P08069 31-736 limits assumed): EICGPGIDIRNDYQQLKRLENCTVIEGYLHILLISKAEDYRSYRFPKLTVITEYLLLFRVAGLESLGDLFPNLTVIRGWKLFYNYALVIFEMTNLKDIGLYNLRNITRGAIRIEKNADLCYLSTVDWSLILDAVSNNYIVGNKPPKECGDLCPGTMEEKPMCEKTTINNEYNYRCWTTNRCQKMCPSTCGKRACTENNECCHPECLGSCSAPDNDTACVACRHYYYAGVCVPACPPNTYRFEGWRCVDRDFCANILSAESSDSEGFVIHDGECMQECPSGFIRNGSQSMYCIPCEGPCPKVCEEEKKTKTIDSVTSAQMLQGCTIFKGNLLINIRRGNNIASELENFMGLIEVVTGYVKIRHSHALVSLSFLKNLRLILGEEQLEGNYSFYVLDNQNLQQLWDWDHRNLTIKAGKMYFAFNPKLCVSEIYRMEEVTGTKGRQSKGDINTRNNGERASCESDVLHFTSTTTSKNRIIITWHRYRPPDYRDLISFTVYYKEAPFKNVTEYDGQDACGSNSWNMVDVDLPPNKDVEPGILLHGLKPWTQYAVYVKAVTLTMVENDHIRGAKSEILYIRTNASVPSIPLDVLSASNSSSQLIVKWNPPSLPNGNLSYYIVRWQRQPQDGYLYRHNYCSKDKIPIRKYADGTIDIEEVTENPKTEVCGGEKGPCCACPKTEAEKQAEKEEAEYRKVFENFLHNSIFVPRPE
Insulin-like growth factor 1 receptor, sequence (P08069 741-1367 limits assumed): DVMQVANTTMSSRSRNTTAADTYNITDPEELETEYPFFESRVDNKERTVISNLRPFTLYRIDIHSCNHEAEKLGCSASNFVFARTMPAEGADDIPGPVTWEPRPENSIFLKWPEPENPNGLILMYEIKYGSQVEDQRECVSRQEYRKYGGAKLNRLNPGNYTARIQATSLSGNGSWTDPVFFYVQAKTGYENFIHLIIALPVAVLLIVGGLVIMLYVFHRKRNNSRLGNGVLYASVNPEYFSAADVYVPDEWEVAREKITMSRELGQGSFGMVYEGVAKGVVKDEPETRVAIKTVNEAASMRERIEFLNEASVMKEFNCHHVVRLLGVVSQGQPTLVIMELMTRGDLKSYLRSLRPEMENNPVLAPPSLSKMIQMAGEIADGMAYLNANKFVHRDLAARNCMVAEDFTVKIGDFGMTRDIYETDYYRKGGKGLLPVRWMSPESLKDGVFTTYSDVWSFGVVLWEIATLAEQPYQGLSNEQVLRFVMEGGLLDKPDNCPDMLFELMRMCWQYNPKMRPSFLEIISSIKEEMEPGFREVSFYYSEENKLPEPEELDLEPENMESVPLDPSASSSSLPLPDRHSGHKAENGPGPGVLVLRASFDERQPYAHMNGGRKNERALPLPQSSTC

- IC50 [1]: > 10 µM
- IC50 [2]: > 10 µM
- IC50 [3]: > 10 µM
- IC50 [8]: > 10 µM
- IC50 [10]: > 10 µM
- IC50 [11]: > 10 µM
- IC50 [12]: > 10 µM
- IC50 [14]: > 10 µM
- IC50 [18]: > 10 µM
- IC50 [21]: > 10 µM
- IC50 [23]: > 10 µM
- IC50 [24]: > 10 µM
- IC50 [26]: > 10 µM
- IC50 [27]: > 10 µM
- IC50 [28]: > 10 µM
Structure (SMILES): O=C(c1ccc(F)c(F)c1Nc1ccc(I)cc1F)N1CC(O)([C@@H]2CCCCN2)C1 [COBIMETINIB]
- inhibition [4]: Active
- inhibition in vivo at 15 mg/kg [5]: 41%
- inhibition in vivo at 10 mg/kg [6]: 47.3%
- Activity [7]: Active
- inhibition in vivo at 5 mg/kg [9]: 26%
- inhibition in vivo at 10 mg/kg [13]: 49.5%
- inhibition in vivo at 5 mg/kg [15]: 73%
- inhibition in vivo at 10 mg/kg [16]: 98%
- inhibition in vivo at 5 mg/kg [17]: 94%
- inhibition in vivo at 3 mg/kg [19]: 47%
- Activity [20]: Active
- Activity [22]: Active
- inhibition [25]: Active
